Screening results deposited in PubChem by several laboratories.
The list is not random: actives were taken first. Their share in the collection is about 1.6%.
LANA-H2A inh – blocks KSHV LANA binding to histone H2A/H2B | Q9QR71 | cell-free LANA-H2A/H2B peptide, fluorescence polarization | inhibition, % (no concentration beside the values) | hit rate 0.6% among 320,000 | AID 2629; in the data active = inhibition mostly above about 10%, no sharp cut-off; inactive = mostly below about 6.7%
Arrestin-AP2 inh – inhibitors of human beta-arrestin and AP2 interaction; AID 504490; hit rate 0.31% among 340,000; inhibition, % at 10 µM; FITC-arrestin peptide / GST-AP2 beads, flow cytometry; AP2 beta2 appendage carries R879A mutation;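 active = inhibition above a set limit, near 3 SD of compounds lacking own fluorescence, cut at about 54% in these data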;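 note: plate controls were DMSO wells for no effect and 5 µM unlabelled arrestin peptide for full effect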
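System: GST-AP2 R879A glutathione beads. Medium: PBS with 0.05% Tween 20 and 0.1% BSA. Also added: FITC-arrestin peptide, 50 nM. Incubation: 12 min plus 1 h, RT. Measured by: high-throughput flow cytometry of beads, ex 488, em 535 nm. Evaluation: percent drop in bead-associated FITC signal.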
T cell modulator – modulates CD8 T cell binding to vesicles; 2C CD8+ T cell-vesicle binding, flow cytometry; hits give low values; response (vesicle binding), % at 7 µM; hit rate 0.068% among 330,000;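 active = response, share of CD8 T cells binding vesicles, and their 90th percentile fluorescence all below set limits, cut at about 80% in these data, passing the limit was not always enough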;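 note: values below 100% mean blocked vesicle binding to the CD8+ T cells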
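Read-out – percent CD8+ FL2 mean versus row control · System – murine 2C transgenic CD8+ T lymphocytes · Times – 1.5 h cell–vesicle binding at 37 °C, then 20 min icy labelling · Control set – naked vesicles low, QL9 vesicles with vehicle high · Detection – cytometric PE anti-B7-1 and Alexa647 anti-CD8 signals after 1% paraformaldehyde fixation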
GASC-1 inh – blocks human GASC-1 demethylase activity; inhibition, % at 2.35 µM; hit rate 0.069% among 330,000; GST-JMJD2C(1-420) H3K9me3 demethylation, DELFIA europium;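 active = more than half of a compound's replicate wells show inhibition beyond 50%, single wells judged on their own value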;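 note: signal counts dimethyl H3K9 product captured on neutravidin plate; 0% = median of DMSO wells and 100% = 0.3 times that DMSO median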
Target sequence (Q9H3R0 1-420 limits assumed): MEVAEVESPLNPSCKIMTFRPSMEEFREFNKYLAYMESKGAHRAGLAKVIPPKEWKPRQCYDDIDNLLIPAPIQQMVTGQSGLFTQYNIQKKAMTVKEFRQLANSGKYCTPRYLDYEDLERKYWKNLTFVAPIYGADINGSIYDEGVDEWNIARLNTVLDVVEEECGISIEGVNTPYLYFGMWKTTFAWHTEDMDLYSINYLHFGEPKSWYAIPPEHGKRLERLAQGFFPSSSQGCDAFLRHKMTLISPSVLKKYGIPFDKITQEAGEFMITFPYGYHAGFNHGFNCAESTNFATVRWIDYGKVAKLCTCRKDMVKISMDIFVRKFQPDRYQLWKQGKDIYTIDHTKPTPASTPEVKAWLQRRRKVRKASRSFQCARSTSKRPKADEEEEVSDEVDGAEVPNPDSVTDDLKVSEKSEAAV
HDAC3 inh – blocks human histone deacetylase 3. inhibition, % at 8.3 µM. recombinant HDAC3, fluorogenic peptide/trypsin coupled, fluorescence. O15379. hit rate 0.15% among 320,000; in the data active = inhibition above about 26%, passing the limit was not always enough
DSG3 Ab inh – inhibitors of pemphigus antibody binding to human desmoglein-3; AID 588358; hit rate 0.48% among 310,000; P32926; binding (percent of control), % at 10 µM; DSG3-coupled beads, scFv-anti-DSG3-GFP binding, flow cytometry; hits give low values;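 active = binding more than 3 SD below its plate's average and above zero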;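 note: hits lower antibody fragment binding to DSG3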
* marks the source's active call; other numbers are inactive results; i = inactive; u = inconclusive; x = no result given; + = active, no number.

SMILES	LANA-H2A inh	Arrestin-AP2 inh	T cell modulator	GASC-1 inh	HDAC3 inh	DSG3 Ab inh
CC(NC(=O)C1CCCN1S(=O)(=O)c1ccccc1)c1ccccc1 (stereo not drawn)	6	7	4	6	4	93
COc1ccc(OCC(=O)N/N=C/C(C)=C/c2ccco2)c(Br)c1	4	0	224	67*	-5	102
Cc1ccc2oc(-c3ccc(NC(=O)CC(C)C)cc3)nc2c1	6	6	424	0	-5	-15*
Cn1c(N)c(C(=O)COC(=O)C2Cc3ccccc3CN2S(C)(=O)=O)c(=O)n(C)c1=O (stereo not drawn)	x	x	x	x	x	76*
CCn1c2ccccc2c2cc(NC(=O)c3cccc([N+](=O)[O-])c3)ccc21	79*	2	59	12	-2	101
COc1ccc(-c2cc(C(=O)NCCc3ccccc3)no2)cc1OC	-5	33	259	-14	2	75*
CC(=O)Nc1ccc(S(=O)(=O)NCc2nc(-c3ccccc3C)no2)cc1	1	32	396	-2	3	x
COc1ccc(N2CCN(S(=O)(=O)CCNC(=O)COc3cccc(OC)c3)CC2)cc1	-7	-5	440	3	0	54*
Cc1cc(NC(=O)C2CCCCC2)n(-c2nc3ccccc3[nH]2)n1	-2	-4	401	-6	8	103
Cc1cc(OCC(=O)OCC(=O)c2ccc[nH]2)ccc1Cl	x	2	x	x	x	106
COc1ccc(CNC(=O)COC(=O)/C=C/c2cccc(Br)c2)cc1	-175	42	121	9	-1	75
Cc1occc1C(=O)N(Cc1nc(-c2ccccc2)no1)C(C)C	16*	16	208	-2	7	122
CS(=O)(=O)N(CC(=O)NCCSc1ccccc1)c1ccc2c(c1)OCO2	2	2	124	0	-1	108
N#Cc1cc(Sc2ccccn2)c([N+](=O)[O-])cc1C#N	3	8	330	-3	3	113
CCN1CCN(C(CNS(=O)(=O)c2ccc(OC)cc2)c2cccnc2)CC1 (stereo not drawn)	14*	2	549	2	x	108
CN(C)CCCOc1ccc(Cl)cc1Br	1	-1	257	5	-1	102
CCOc1ccc(N2C(=O)S/C(=C\c3cccn3C)C2=O)cc1	20*	2	219	-1	1	96
Cc1c(NC(=O)c2cccc(S(=O)(=O)N(C)c3ccccc3)c2)c(=O)n(-c2ccccc2)n1C	x	5	x	x	x	108
Cc1ccc(C(=O)Oc2oc(-c3ccco3)nc2C=Nc2ccc(Cl)cc2)cc1	0	23	132	0	u	102
Clc1cccc(Cl)c1/C=C/c1nc2ccccc2[nH]1	11*	1	199	-8	-8	104
Cn1c(N)c(C(=O)COC(=O)c2ccnc3ccccc23)c(=O)n(C)c1=O	4	6	x	-9	0	98
Cc1ccc(N2CC(C(=O)Nc3nnc(SCC(=O)NCC4CCCO4)s3)CC2=O)cc1C (stereo not drawn)	-2	2	306	1	3	100
O=C(NCCCCc1ccccc1)Nc1ccc(F)cc1F	4	11	561	3	-8	92*
Cc1c(NS(=O)(=O)c2cc(C(=O)NCCN(C)C)ccc2Cl)c(=O)n(-c2ccccc2)n1C	2	30	291	-8	5	104
COc1ccc(N2CCN(C(=O)CS(=O)Cc3nc(-c4ccc(OC)c(OC)c4)oc3C)CC2)cc1 (stereo not drawn)	16*	-19	336	9	-7	98
SMILES	LANA-H2A inh	Arrestin-AP2 inh	T cell modulator	GASC-1 inh	HDAC3 inh	DSG3 Ab inh
CC1=C(C)CS(=O)N(S(=O)(=O)c2ccccc2)C1 (stereo not drawn)	14*	6	345	0	2	95
Cc1ccc(C(=O)N/N=C/c2ccc(OC(=O)c3ccccc3Cl)cc2)cn1	2	25	190	15	-3	u
CC(Nc1nc(-c2ccc3c(c2)NC(=O)CO3)cs1)c1ccccc1 (stereo not drawn)	2	-6	146	-22	36*	99
C[C@H](CO)N1C[C@H](C)[C@@H](CN(C)Cc2ccncc2)Oc2c(NC(=O)CCCCCC(=O)Nc3ccccc3N)cccc2C1=O	-6	-8	317	-35	57*	100
CC1CCCC(C)N1C(=O)c1cc2ncc(CCCl)cn2n1 (stereo not drawn)	13*	-3	224	7	-2	107
COc1cccc(OCc2cc(C(=O)N3CCN(C)C(c4ccccc4)C3)no2)c1 (stereo not drawn)	-1	34	164	-17	-2	98
CCOc1ccc(/C=C2\CCC(C3CCCC3)C2=O)cc1 (stereo not drawn)	0	1	388	2	5	94
CC(C)n1cnnc1SCC(=O)Nc1cccnc1Cl	-1	28	464	-4	-5	x
CCN(C[C@H]1N[C@@](CC)(C(=O)OC)[C@H]2C(=O)N(Cc3ccccc3)C(=O)[C@@H]12)C(=O)Nc1ccc(C(F)(F)F)cc1	+	35	265	4	0	95
O=C(O)CSCCC(=O)Nc1ccc(F)cc1	28*	-1	479	5	4	102
COc1cc(CNCc2cc(OC)ccc2OC)cc(OC)c1	-4	-1	160	-2	4	98
COc1cc([N+](=O)[O-])ccc1N1C(=O)CC(Sc2nccc(C)n2)C1=O (stereo not drawn)	15*	26	205	18	6	103
CCCCCCCCNC(=O)/C(C#N)=C/c1ccc2c(c1)OCCO2	5	12	173	6	-4	107
O=C(Cn1cc(C(F)(F)F)ccc1=O)Nc1cccc(S(=O)(=O)N2CCOCC2)c1	22*	15	210	-2	-1	107
CC(=O)Nc1ccc(-c2cn3ccsc3n2)cc1	15*	4	203	48	-6	102
Cc1ccc(C(=O)N2C(=O)c3cccc(N)c3C2=O)o1	20*	2	312	-10	7	87
CCOc1ccc(NC(=O)CCN2C(=O)C3CCCCC3C2=O)cc1OCC (stereo not drawn)	1	-3	275	-32	0	96
COc1cc2c(cc1OC)CN(C(=O)CSc1n[nH]c(N)n1)CC2	3	-1	252	54*	-1	117
Cc1ccc(NC(=O)CN(C)C(=O)CCSc2ccc(F)cc2)cc1	18*	0	460	-2	1	102
NS(=O)(=O)c1ccc2nc(NC(=O)Nc3ccccc3F)sc2c1	3	42	i	9	-1	96
Cc1cccc(Oc2coc3cc(OC(=O)c4cncc(Br)c4)ccc3c2=O)c1	3.5*	13	978	-5	-11	101
O=C(COC(=O)c1ccc(S(=O)(=O)N2CCCCCC2)cc1)NCc1ccc(F)cc1	x	5	x	x	x	96
CN(C)c1ccc(/C=N/NC(=O)c2nnn(-c3nonc3N)c2COc2ccc(F)cc2)cc1	2	-3	363	1	4	77*
O=C(CN(Cc1ccccc1)S(=O)(=O)c1ccc(Cl)cc1)NCC1CCCO1 (stereo not drawn)	14*	32	291	11	7	100
COc1ccc(CNC(=O)CN2C(=O)c3ccc([N+](=O)[O-])cc3C2=O)cc1	23*	25	351	49	3	98
OCCCc1nc2n(n1)C(c1ccccc1)C=C(c1ccc(F)cc1)N2 (stereo not drawn)	3	-8	391	-2	-17	94
